Laboratory results from ChEMBL document CHEMBL3271971, “Antineoplastic and biochemical properties of arylsulfonylhydrazones of 2-formylpyridine N-oxide” (J Med Chem, 1976).

Assays:
[1] = system: Mus musculus; assay: Effect on DNA synthesis in tumor of CD-1 mouse allografted with mouse S180A cells assessed as [3H]-thymidine incorporation at 80 mg/kg, ip pretreated for 3 hrs followed by radiotracer-addition measured after 1 hr relative to control; format: functional; settings: route intraperitoneal
How it was run: (§1)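 Mice bearing 6-day Sarcoma 180 ascites implants received a single ip dose of 80 mg/kg. At the stated pretreatment time they were given ip tracer: 200 μg thymidine-3H, 200 μg uridine-3H or 125 μg DL-leucine-14C. After 1 h of incorporation, specific radioactivity of DNA, RNA or protein was read as % of control incorporation.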

[2] = system: Mus musculus; assay: Effect on DNA synthesis in tumor of CD-1 mouse allografted with mouse S180A cells assessed as [3H]-thymidine incorporation at 80 mg/kg, ip pretreated for 12 hrs followed by radiotracer-addition measured after 1 hr relative to control; format: functional; settings: route intraperitoneal; how it was run: as §1
[3] = system: Mus musculus; assay: Effect on RNA synthesis in tumor of CD-1 mouse allografted with mouse S180A cells assessed as [3H]-uridine incorporation at 80 mg/kg, ip pretreated for 3 hrs followed by radiotracer-addition measured after 1 hr relative to control; format: functional; settings: route intraperitoneal; how it was run: as §1
[4] = system: Mus musculus; assay: Effect on RNA synthesis in tumor of CD-1 mouse allografted with mouse S180A cells assessed as [3H]-uridine incorporation at 80 mg/kg, ip pretreated for 12 hrs followed by radiotracer-addition measured after 1 hr relative to control; format: functional; settings: route intraperitoneal; how it was run: as §1
[5] = system: Mus musculus; assay: Effect on protein synthesis in tumor of CD-1 mouse allografted with mouse S180A cells assessed as [14C]-leucine incorporation at 80 mg/kg, ip pretreated for 6 hrs followed by radiotracer-addition measured after 1 hr relative to control; format: functional; settings: route intraperitoneal; how it was run: as §1
[6] = Antineoplastic activity against mouse S180A cells allografted in CD-1 mouse assessed as average survival at maximum effective dose administered qd for 6 days (reference value: 12.5 +/- 0.3 days); format: functional
How it was run: (§2)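 Sarcoma 180 ascites cells were transplanted from a donor mouse bearing a 7-day tumour. Each agent was tested at 10–60 mg/kg/day, once daily for six consecutive days, starting 24 h after transplantation, in groups of 5–10 mice. Pooled untreated controls totalled 40 mice. Mice surviving beyond 50 days were counted as 50-day survivors, and body-weight change over therapy served as the toxicity index.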

[7] = system: Mus musculus; assay: Toxicity in CD-1 mouse allografted with mouse S180A cells assessed as change in body weight at maximum effective dose administered qd for 6 days (reference value: 23.2%); format: organism-based; settings: 144 h
[8] = Antineoplastic activity against mouse S180A cells allografted in CD-1 mouse assessed as mouse survival at maximum effective dose administered qd for 6 days measured for 50 days relative to control; format: functional; how it was run: as §2
[9] = Antineoplastic activity against mouse S180A cells allografted in CD-1 mouse assessed as average survival at maximum effective dose administered qd for 6 days relative to control; format: functional; how it was run: as §2
[10] = system: Mus musculus; assay: Toxicity in CD-1 mouse allografted with mouse S180A cells assessed as change in body weight at 20 mg/kg administered qd for 6 days (reference value: 23.2%); format: organism-based; parameters: dose 20 mg/kg; settings: in vivo, 144 h
[11] = Antineoplastic activity against mouse S180A cells allografted in CD-1 mouse assessed as average survival at 20 mg/kg administered qd for 6 days (reference value: 12.9 +/- 1.2 days); format: functional
How it was run: (§3)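 Ascitic tumours were transplanted from an appropriate donor mouse carrying a 7-day tumour growth. Drug was given at 10–60 mg/kg/day for six consecutive days. Sensitivity was judged by prolongation of survival time relative to untreated tumour-bearing controls. Mice were weighed throughout, and percentage weight change from onset to end of therapy indicated toxicity.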

[12] = Antineoplastic activity against mouse S180A cells allografted in CD-1 mouse assessed as average survival at 60 mg/kg administered qd for 6 days (reference value: 12.9 +/- 1.2 days); format: functional; how it was run: as §3
[13] = Antineoplastic activity against mouse S180A cells allografted in CD-1 mouse assessed as mouse survival at 20 mg/kg administered qd for 6 days measured for 50 days relative to control; format: functional; how it was run: as §3
[14] = system: Mus musculus; assay: Toxicity in CD-1 mouse allografted with 1-formylisoquinoline thiosemicarbazone-resistant mouse S180A cells assessed as change in body weight at 40 mg/kg administered qd for 6 days (reference value: 29.6%); format: organism-based; parameters: dose 40 mg/kg; settings: in vivo, 144 h
How it was run: (§4)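 Ascitic tumors were transplanted from a donor mouse bearing a 7-day tumor. Daily doses were given for six consecutive days. Percentage body-weight change from onset to termination of therapy served as the index of drug toxicity.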

[15] = Antineoplastic activity against 1-formylisoquinoline thiosemicarbazone-resistant mouse S180A cells allografted in CD-1 mouse assessed as average survival at 60 mg/kg administered qd for 6 days (reference value: 14.4 +/- 0.9 days); format: functional; how it was run: as §3
[16] = system: Mus musculus; assay: Toxicity in BDF1 mouse allografted with mouse L1210 cells assessed as change in body weight at 20 mg/kg administered qd for 6 days (reference value: 13.6%); format: organism-based; parameters: dose 20 mg/kg; settings: in vivo, 144 h; how it was run: as §4
[17] = system: Mus musculus; assay: Toxicity in BDF1 mouse allografted with mouse L1210 cells assessed as change in body weight at 60 mg/kg administered qd for 6 days (reference value: 13.6%); format: organism-based; parameters: dose 60 mg/kg; settings: in vivo, 144 h; how it was run: as §4
[18] = system: L1210; assay: Antineoplastic activity against mouse L1210 cells allografted in BDF1 mouse assessed as average survival at 60 mg/kg administered qd for 6 days (reference value: 8.2 +/- 0.4 days); format: functional; how it was run: as §3
[19] = system: Mus musculus; assay: Toxicity in CD-1 mouse allografted with mouse EAC cells assessed as change in body weight at 20 mg/kg administered qd for 6 days (reference value: 26.8%); format: organism-based, Ehrlich; parameters: dose 20 mg/kg; settings: in vivo, 144 h; how it was run: as §4
[20] = system: Mus musculus; assay: Toxicity in CD-1 mouse allografted with mouse EAC cells assessed as change in body weight at 60 mg/kg administered qd for 6 days (reference value: 26.8%); format: organism-based, Ehrlich; parameters: dose 60 mg/kg; settings: in vivo, 144 h; how it was run: as §4
[21] = system: Ehrlich; assay: Antineoplastic activity against mouse EAC cells allografted in CD-1 mouse assessed as mouse survival at 20 mg/kg administered qd for 6 days measured for 50 days relative to control; format: functional; how it was run: as §3
[22] = Antineoplastic activity against mouse Hepa129 cells allografted in C3H mouse assessed as average survival at 60 mg/kg administered qd for 6 days (reference value: 18 +/- 0.6 days); format: functional; how it was run: as §3
[23] = system: Mus musculus; assay: Effect on DNA synthesis in tumor of CD-1 mouse allografted with mouse S180A cells assessed as [3H]-thymidine incorporation at 10 mg/kg, ip pretreated for 1 hr followed by radiotracer-addition measured after 1 hr relative to control; format: functional; settings: route intraperitoneal
How it was run: (§5)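 Sarcoma 180 ascites cells implanted 6 days earlier. Mice received a single ip dose of 10–80 mg/kg, then 1 h later an ip tracer: 200 μg thymidine-3H, 200 μg uridine-3H or 125 μg DL-leucine-14C. Tracer was incorporated for 1 h. Specific activity of tumor-cell DNA, RNA or protein is expressed as % of untreated controls. Values are means of 4-16 mice, each analyzed separately.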

[24] = system: Mus musculus; assay: Effect on DNA synthesis in tumor of CD-1 mouse allografted with mouse S180A cells assessed as [3H]-thymidine incorporation at 20 mg/kg, ip pretreated for 1 hr followed by radiotracer-addition measured after 1 hr relative to control; format: functional; settings: route intraperitoneal; how it was run: as §5
[25] = system: Mus musculus; assay: Effect on DNA synthesis in tumor of CD-1 mouse allografted with mouse S180A cells assessed as [3H]-thymidine incorporation at 80 mg/kg, ip pretreated for 1 hr followed by radiotracer-addition measured after 1 hr relative to control; format: functional; settings: route intraperitoneal; how it was run: as §5

Question: With Cc1ccc(S(=O)(=O)N/N=C/c2cccc[n+]2[O-])cc1 as the compound, how does the Activity [1] read?
Answer: 53%

Question: What about the Activity [2] of the same compound?
Answer: 57%

Question: What about the Activity [3] of the same compound?
Answer: 62%

Question: What about the Activity [4] of the same compound?
Answer: 102%

Question: And the Activity [5]?
Answer: 89%

Question: And the Survival [6]?
Answer: 38.4 days

Question: What about the Activity [7] of the same compound?
Answer: -8%

Question: What about the Survival [8] of the same compound?
Answer: 0%

Question: What about the T/C [9] of the same compound?
Answer: 307%

Question: And the Activity [10]?
Answer: 21.6%

Question: And the Survival [11]?
Answer: 24.9 days

Question: And the Survival [12]?
Answer: 38.4 days

Question: What about the survival at 20 mg/kg [13] of the same compound?
Answer: 10%

Question: What about the Activity [14] of the same compound?
Answer: 3.4%

Question: And the Survival [15]?
Answer: 24.4 days

Question: What about the Activity [16] of the same compound?
Answer: 10.6%

Question: And the Activity [17]?
Answer: -5.8%

Question: And the Survival [18]?
Answer: 11.8 days

Question: And the Activity [19]?
Answer: 2.4%

Question: What about the Activity [20] of the same compound?
Answer: -1.8%

Question: What about the survival at 20 mg/kg [21] of the same compound?
Answer: 10%

Question: And the Survival [22]?
Answer: 29.4 days

Question: And the Activity [23]?
Answer: 71%

Question: What about the Activity [24] of the same compound?
Answer: 71%

Question: What about the Activity [25] of the same compound?
Answer: 59%
